# Laboratory results: PubChem BioAssay AID1040 (The Scripps Research Institute Molecular Screening Center, 2008)
# About 2,000 (1%) of roughly 200,000 compounds were called active.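 The calls were made as follows: active = inhibition above the campaign mean inhibition of all tested compounds plus 3 SD (cut at about 20% in these data); inactive = the rest.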 What follows is part of a selection rich in actives, with near analogues and random picks from the rest.
# Molecular target: Neuropeptide Y receptor type 1 (Homo sapiens) (UniProt P25929)
# Sequence (P25929 whole entry, looked up): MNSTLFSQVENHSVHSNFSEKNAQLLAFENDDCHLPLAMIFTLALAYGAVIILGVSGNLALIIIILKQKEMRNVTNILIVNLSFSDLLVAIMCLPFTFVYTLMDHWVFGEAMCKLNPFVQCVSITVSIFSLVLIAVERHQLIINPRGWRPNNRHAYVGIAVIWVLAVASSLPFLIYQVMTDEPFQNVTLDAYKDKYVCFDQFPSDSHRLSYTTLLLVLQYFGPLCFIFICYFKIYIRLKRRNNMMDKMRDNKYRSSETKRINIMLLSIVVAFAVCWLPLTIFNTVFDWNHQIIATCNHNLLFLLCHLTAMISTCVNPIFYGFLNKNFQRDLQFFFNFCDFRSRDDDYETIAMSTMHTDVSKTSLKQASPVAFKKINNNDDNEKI
# Assay: NPY-Y1 receptor antagonists, primary screen, cell-based (AID 1040);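 also: 0% = DMSO wells given NPY plus isoproterenol and 100% = isoproterenol alone without NPY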
# Settings: HEK293-CNG Y1 cells, membrane potential fluorescence; at 3.6 µM; active compounds read high; NPY at EC95, then isoproterenol
# In short: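 Benchmarks – high control isoproterenol alone, low control NPY with isoproterenol · Material – HEK293 Y1/CNG channel cell line · Times – dye 3 h, compound 60 min room temperature, stimulation 45 min · Probe or stimulus – NPY (25 nM), isoproterenol (1 µM), Ro 20-1724 (25 µM) · Evaluation – % inhibition of NPY effect · Signal – fluorescence, membrane potential probe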
row,Structure (SMILES),inhibition
1,O=C(Cc1cccs1)Nc1cccc(-c2nc3ccccc3[nH]2)c1,3.86% (inactive)
2,Cc1ccc(C(=O)NC(=S)Nc2ccc(N3CCOCC3)cc2)cc1,-3.91% (inactive)
3,CC1(C)OC(=O)C(=CNC(CO)C(=O)O)C(=O)O1 (stereo not given),0.88% (inactive)
4,CC(=O)c1ccc(N2CCN(S(=O)(=O)c3c(C)[nH]c(=O)[nH]c3=O)CC2)cc1,-3.11% (inactive)
5,COc1ccc(C)cc1-n1nnnc1SCc1nc2ccccc2c(=O)[nH]1,-0.32% (inactive)
6,CC1CC1C(=O)OCC(=O)c1c(N)n(C)c(=O)n(C)c1=O (stereo not given),0.59% (inactive)
7,Cc1ccc(C(=O)NCC(=O)O)s1,-2.04% (inactive)
8,CCCOC(=O)c1cc2ccccc2oc1=O,1.89% (inactive)
9,CCCOc1ccc(C(=O)C(CCC(CNCC)C(=O)c2ccc(OCCC)cc2)CNCC)cc1 (stereo not given),41.9% (active)
10,COCCNC(=O)c1onc(CSc2cccc(C)c2)c1C(=O)O,9.11% (inactive)
11,O=C1Nc2cc(Cl)c(Cl)cc2N(O)N1c1ccccc1Cl,1.81% (inactive)
12,Cc1cc(C)c2[nH]c(=O)c(CN(Cc3ccccc3)C(=S)NCCCN(C)C)cc2c1,25.1% (active)
13,O=C(NCCCN1CCOCC1)c1ccccc1NS(=O)(=O)c1ccc(Br)cc1,11.9% (inactive)
14,CS/C(=C\[N+](=O)[O-])Nc1ccc(C)cc1,10.6% (inactive)
15,C/C(=N\N)c1c(-c2ccccc2)c2cc(Br)ccc2[nH]c1=O,-0.69% (inactive)
16,CCCCn1nc(C(=O)N2CCc3ccccc32)c2ccccc2c1=O,28.5% (active)
17,O=C(Cc1coc2ccc3ccccc3c12)NCc1cccs1,1.1% (inactive)
18,CC1(C)C2CC=C(/C=N/NC(=O)C3CC3)C1C2 (stereo not given),4.14% (inactive)
19,COc1ccc(NC(=O)CSc2nc(N)c(-c3ccccc3)c(=O)[nH]2)cc1,7.14% (inactive)
20,C=CCn1c(CNC(=O)c2ccco2)nnc1SCC(=O)c1ccc(OC)cc1,0.4% (inactive)
21,Cc1ccc(S(=O)(=O)CC(=O)Nc2c(C)n(C)n(-c3ccccc3)c2=O)cc1,1% (inactive)
22,COc1ccc(N2CCN(CCCNC(=O)C3CCN(S(=O)(=O)N4CCOCC4)CC3)CC2)cc1,-2.61% (inactive)
23,CCNC(=O)COC(=O)/C=C/c1c(C)nn(Cc2cccc(OC)c2)c1Cl,9.4% (inactive)
24,COc1ccc(-c2nnc(SCC(=O)c3ccc4c(c3)OCCO4)o2)cc1,-4.74% (inactive)

row,Structure (SMILES),inhibition
1,O=c1c2ccccc2nc2n1C1(CCCCC1)Cc1ccccc1-2,32% (active)
2,Cc1cccc(-c2ncc(CN3CCC(CO)(CCCc4ccccc4)CC3)cn2)c1,4.93% (inactive)
3,CCC[C@@H]1C[C@@]1(CCC)[C@@H](NC(=O)c1ccccc1)c1ccc(C(=O)OC)cc1,6.57% (inactive)
4,OCCC1CN(Cc2cnc(-c3ccccc3)s2)CCN1CCc1ccccc1 (stereo not given),-0.62% (inactive)
5,CN(C)S(=O)(=O)c1cccc(NC(=O)COC(=O)c2cc(=O)[nH]c(=O)[nH]2)c1,0.75% (inactive)
6,CCCOc1ccccc1C1CC(=O)Nc2cc3c(cc21)OCO3 (stereo not given),8.29% (inactive)
7,Oc1ccccc1C=NC1CCCCC1N=Cc1ccccc1O (stereo not given),4.16% (inactive)
8,O=C(O)CCc1nc2cc(Cl)ccc2n(Cc2ccccc2)c1=O,5.7% (inactive)
9,CC1CCc2c(sc3nc4n(c(=O)c23)CCS4)C1 (stereo not given),-3.28% (inactive)
10,CC(C)(C)NCc1cc(Br)ccc1OC1CCCC1,37.7% (active)
11,O=C(O)CSc1nccc2ccccc12,21.7% (active)
12,N#Cc1cnn2cc(CCN3CCOCC3)c(-c3ccc(F)cc3)nc12,-1.23% (inactive)
13,COC(=O)c1cc(C(=O)CSc2nc(C)cc(C)n2)ccc1O,-2.7% (inactive)
14,CCn1c(COc2ccccc2)nnc1SCC(=O)NCc1ccco1,-4.68% (inactive)
15,Cc1ccccc1-c1n[nH]c(=S)n1C,1.64% (inactive)
16,Cc1ccc(/C=N/NC(=O)COc2ccccc2-c2ccccc2)cc1,22.8% (active)
17,CC1CN(CCCOc2ccccc2-c2ccccc2)CC(C)O1 (stereo not given),24.5% (active)
18,OCCNCc1cccc(OCc2ccccc2Cl)c1,11.2% (inactive)
19,CC(=O)Nc1nonc1-c1nc2ccccc2n1Cc1ccccn1,1.23% (inactive)
20,CNC(=O)COC(=O)c1cc(-c2ccc(OC)cc2)nc2ccccc12,3.85% (inactive)
21,O=C(C(=O)N1CCc2ccccc2C1)N1CCc2ccccc2C1,1.24% (inactive)
22,Cc1noc(C)c1C(=O)N(CC(=O)NC1CCCC1)Cc1ccccc1F,1.99% (inactive)
23,CCCOc1ccc(C(=O)NCCc2ccccc2)cc1,4.6% (inactive)
24,Cc1cccc(NC(=S)NC23CN4CN(CN(C4)C2)C3)c1,-0.45% (inactive)

row,Structure (SMILES),inhibition
1,CCOC(=O)/C(=N\Nc1ccccc1Cl)N(C)C1CCS(=O)(=O)C1 (stereo not given),-1.74% (inactive)
2,CCOC(=O)C1CCCN(C(=O)COc2ccc(N(C)S(=O)(=O)c3ccc(C)cc3)cc2)C1 (stereo not given),2% (inactive)
3,CCCc1[nH]nc2c1C(C1CC=CCC1)C(C#N)=C(N)O2 (stereo not given),-5.43% (inactive)
4,COc1cc(NC(=O)c2cc([N+](=O)[O-])ccc2Br)ccc1NC(=O)c1ccco1,30.1% (active)
5,O=C(CN1C2=NCCN2c2ccccc21)c1cccs1,3.06% (inactive)
6,O=C(CCc1nnc(CCCCc2ccccc2)o1)NC(c1cccnc1)C(F)(F)F (stereo not given),3.83% (inactive)
7,CSc1ccc(S(=O)(=O)NC2CCCCC2)cc1,-0.27% (inactive)
8,c1ccc(-c2[nH]ncc2-c2nc3ccccc3[nH]2)cc1,-3.83% (inactive)
9,CCCOC(=O)c1[nH]c2c(c1C)C(=O)CC(c1cccs1)C2 (stereo not given),33.9% (active)
10,COc1ccccc1OCc1ccc(C(=O)N2CCN(C)CC2)o1,6.16% (inactive)
11,Cc1ccc(OCCCn2c(=O)oc3ccccc32)cc1,8.49% (inactive)
12,O=C(CSc1nnnn1C1CCCC1)Nc1ccc2c(c1)OCCO2,22.9% (active)
13,Cc1ncc([N+](=O)[O-])n1CCOC(=O)c1ccc(Br)cc1,-0.91% (inactive)
14,Cc1ccsc1C(=O)N/N=C/c1ccc([N+](=O)[O-])cc1,2.54% (inactive)
15,Cc1ccc(S(=O)(=O)NC(C(=O)N2CCOCCOCCOCCOCC2)c2ccccc2)cc1 (stereo not given),5.72% (inactive)
16,Cc1ccc(SCCC(=O)OCC(=O)Nc2ncc(Cl)cc2Cl)cc1,20.4% (active)
17,Cc1cc(C)cc(C(=O)NC(=S)Nc2ccc3[nH]c(=O)[nH]c3c2)c1,6.81% (inactive)
18,Cc1ccc(S(=O)(=O)/N=C(\N)c2ccc(F)cc2)cc1,-5.62% (inactive)
19,COc1ccc(C2CC(=O)Nc3sc(=N)c4c(N)c(C#N)c(N)nc4c32)cc1OC (stereo not given),60.1% (active)
20,O=C(CN1CCCCC1)Nc1ccccc1Cl,-2.44% (inactive)
21,Cc1ccc2nc(-c3ccc(NC(=O)CN(C)S(=O)(=O)c4ccccc4)cc3)sc2c1,-3.73% (inactive)
22,COCCNc1nc2nonc2nc1N1CCCC1c1nccs1 (stereo not given),0.14% (inactive)
